Data taken from ChEMBL document CHEMBL1121584, “Soft drugs. 3. A new class of anticholinergic agents” (J Med Chem, 1980).

What was measured:
[1] = Cholinergic potency was expressed in terms of relative activity vs acetylcholine; c = NA means no activity found at the doses used.; type: functional
[2] = species: Cavia porcellus; assay: Antihistamine activity was measured by the guinea pig ileum test; c = NA means no activity found at the doses used.; type: functional
Summary of the method: (§1)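 Guinea pig ileum strips, McEwan's solution, Carbogen, 37 °C, 1 g tension. Cumulative histamine concentration-response curves were recorded before and after 15–20 min equilibration with rising antagonist concentrations. pA2 came from dose ratios of mean curves.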

[3] = species: Felis catus; assay: acetylcholine antagonist effect of compound on cat blood pressure at concentration 5.7*10e-9 in 2 min; type: functional
Summary of the method: (§2)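 Adult cats anesthetized ip with α-chloralose (80 mg/kg) plus sodium pentobarbitone (6 mg/kg), bilaterally vagotomized, artificially respired. Carotid arterial pressure recorded. Drugs given iv via brachial vein. Acetylcholine dose giving 70-80% of maximal vasodepressor response used throughout. Test drug injected, acetylcholine response checked 1 min later, then every ~2-3 min. Value is % of control vasodepressor response to acetylcholine.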

[4] = species: Felis catus; assay: acetylcholine antagonist effect of compound on cat blood pressure at concentration 5.7*10e-8 in 9 min; type: functional; summary of the method: as §2
[5] = The hydrolytic kinetics expressed as Kobs was measured at 7.4 pH at 37 degree C; type: ADME; conditions: pH 7.4
Summary of the method: (§3)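 Chemical hydrolysis in 0.5 M potassium phosphate, pH 7.4, 37 °C. Rate was followed by appearance of the acid product or loss of the quaternary salt. Where salt contained amine hydrochloride, initial concentration was taken from final acid after complete hydrolysis. Half-life was estimated from both where resolved.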

[6] = system: Felis catus; assay: acetylcholine antagonist effect of compound on cat blood pressure at concentration 5.7*10e-8 mol/kg in 1 min; type: functional
Summary of the method: (§4)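 Adult cats under ip α-chloralose (80 mg/kg) plus pentobarbitone (6 mg/kg), bilaterally vagotomized and artificially respired. Carotid blood pressure was recorded. An iv acetylcholine dose giving 70–80% of maximal vasodepressor response was used. After iv test drug, acetylcholine responses were checked at 1 min and then every 2–3 min and expressed as % of control. Doses were given in mol/kg, escalating after recovery.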

[7] = species: Felis catus; assay: acetylcholine antagonist effect of compound on cat blood pressure at concentration 5.4*10e-8 in 28 min
[8] = species: Felis catus; assay: acetylcholine antagonist effect of compound on cat blood pressure at concentration 5.7*10e-8 in 13 min; type: functional; summary of the method: as §4
[9] = species: Canis familiaris; assay: The hydrolytic kinetics expressed as Kobs was measured in dog plasma at 37 degree C; type: ADME, Canis lupus familiaris
Summary of the method: (§5)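 Fresh dog blood was centrifuged and the upper layer filtered through 0.8 and 0.2 µm membranes. 2 mL plasma samples with gentisic acid internal standard were incubated. 5 µL aliquots taken at intervals were assayed against acid standard curves in methanol. Rates came from acid appearance or quaternary salt loss.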

[10] = species: Felis catus; assay: acetylcholine antagonist effect of compound on cat blood pressure at concentration 5.4*10e-8 in 38 min
[11] = species: Felis catus; assay: acetylcholine antagonist effect of compound on cat blood pressure at concentration 5.7*10e-8 in 18 min; type: functional; summary of the method: as §4
[12] = species: Felis catus; assay: acetylcholine antagonist effect of compound on cat blood pressure at concentration 5.4*10e-8 in 2 min
[13] = species: Felis catus; assay: acetylcholine antagonist effect of compound on cat blood pressure at concentration 5.7*10e-8 in 23 min; type: functional; summary of the method: as §4
[14] = Half life period was measured at 7.4 pH from d[acid]/dt.; type: ADME; conditions: pH 7.4; summary of the method: as §3
[15] = The hydrolytic kinetics expressed as Kobs was measured at 9.4 pH at 36 degree C; type: ADME; conditions: pH 9.4
Summary of the method: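 Hydrolysis in 0.1 M sodium carbonate-bicarbonate, pH 9.4, ionic strength 0.5 (NaCl added), 36 °C. Kobsd was followed from the rate of acid formation.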

[16] = Cholinergic potency was expressed in terms of relative activity vs acetylcholine.; type: functional
[17] = species: Cavia porcellus; assay: Anticholinergic activity was measured by the guinea pig ileum test; c = NA means no activity found at the doses used; type: functional; conditions: read-out: pA2 (converted)
Summary of the method: (§6)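 Guinea pig whole ileum strips in McEwan's solution, gassed with O2/CO2 95:5, 37 °C organ bath, 1 g tension. Cumulative acetylcholine concentration-response curves were run to constancy, then repeated after 15–20 min equilibration with increasing antagonist concentrations. Mean curves gave dose ratios, from which competitive antagonism and pA2 were derived.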

[18] = species: Canis familiaris; assay: The hydrolytic kinetics expressed as Kobs was measured in dog plasma at 36 degree C; type: ADME, Canis lupus familiaris; summary of the method: as §5
[19] = species: Felis catus; assay: acetylcholine antagonist effect of compound on cat blood pressure at concentration 5.7*10e-9 in 7 min; type: functional; summary of the method: as §2
[20] = species: Cavia porcellus; assay: Antihistamine activity was measured by the guinea pig ileum test; c = NA means no activity found at the doses used; type: functional; summary of the method: as §1
[21] = species: Felis catus; assay: acetylcholine antagonist effect of compound on cat blood pressure at concentration 5.7*10e-9 in 4 min; type: functional; summary of the method: as §2
[22] = species: Felis catus; assay: acetylcholine antagonist effect of compound on cat blood pressure at concentration 5.7*10e-8 in 5 min; type: functional; summary of the method: as §2
[23] = species: Felis catus; assay: acetylcholine antagonist effect of compound on cat blood pressure at concentration 5.4*10e-8 in 44 min
[24] = Half life period was measured at 37 degree C in dog plasma from d[quant]/dt.; type: ADME, Canis lupus familiaris; summary of the method: as §5
[25] = species: Felis catus; assay: acetylcholine antagonist effect of compound on cat blood pressure at concentration 5.7*10e-9 in 1 min; type: functional; summary of the method: as §2
[26] = species: Felis catus; assay: acetylcholine antagonist effect of compound on cat blood pressure at concentration 5.4*10e-8 in 33 min
[27] = species: Cavia porcellus; assay: Anticholinergic activity was measured by the guinea pig ileum test.; type: functional; conditions: for Kb: Cavia porcellus, Ileum, read-out: pA2 (converted); summary of the method: as §6
[28] = species: Cavia porcellus; assay: Antihistamine activity was measured by the guinea pig ileum test.; type: functional; conditions: for Kb: Cavia porcellus, Ileum, read-out: pA2 (converted); summary of the method: as §1
[29] = species: Cavia porcellus; assay: Anticholinergic activity was measured by the guinea pig ileum test; c = NA means no activity found at the doses used.; type: functional; summary of the method: as §6
[30] = Half life period was measured at 7.4 pH from d[quant]/dt.; type: ADME; conditions: pH 7.4; summary of the method: as §3
[31] = species: Cavia porcellus; assay: Anticholinergic activity was measured by the guinea pig ileum test; NA means no activity found at the doses used; type: functional; summary of the method: as §6
[32] = Cholinergic potency was expressed in terms of relative activity vs acetylcholine; NA means no activity found at the doses used.; type: functional
[33] = species: Sus scrofa; assay: Half life period was measured at 37 degree C in […] from d[acid]/dt.; type: ADME; conditions: pig, in vitro; in the assay text read “esterase” for “plasma”
Summary of the method: (§7)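 Hog liver carboxylesterase (EC 3.1.1.1), 2.4 units, with substrate at 5.6×10^-3 mol L-1 in 0.5 M potassium phosphate pH 7.4 containing gentisate internal standard, 37 °C. Rate was taken from acid formation.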

[34] = species: Sus scrofa; assay: The hydrolytic kinetics expressed as Kobs was measured in […] at 37 degree C; type: ADME; conditions: pig; summary of the method: as §7

SMILES: CC[N+](CC)(CC)COC(=O)C(c1ccccc1)C1CCCC1 (stereo not given)
- Activity [1]: No activity
- pA2 [2]: No activity

SMILES: C[N+]1(COC(=O)C(c2ccccc2)C2CCCC2)CCCC1.[Cl-] (stereo not given)
- Response [3]: 0%
- Response [4]: 0%
- K obs [5]: 0.000578 min⁻¹
- Response [6]: 0%
- Response [7]: 69%
- Response [8]: 31%
- K obs [9]: 0.00168 min⁻¹
- Response [10]: 88%
- Response [11]: 63%
- Response [12]: 0%
- Response [13]: 63%
- half-life [14]: 20 h
- K obs [15]: 0.139 min⁻¹
- Activity [16]: No activity
- Kb [17]: 3.98 nM
- K obs [18]: 0.00144 min⁻¹
- Response [19]: 100%
- pA2 [20]: No activity
- Response [21]: 67%
- Response [22]: 0%
- Response [23]: 88%
- half-life [24]: 6.5 h
- Response [25]: 0%
- Response [26]: 81%

SMILES: CC1CCC[N+]1(C)COC(=O)C1(c2ccccc2)CC1.[Cl-] (stereo not given)
- K obs [5]: 0.00055 min⁻¹
- half-life [14]: 21 h
- Kb [27]: 251 nM
- Kb [28]: 575 nM

SMILES: CCC(C)C(=O)OC[N+]1(C)CCCC1 (stereo not given)
- pA2 [29]: No activity
- Kb [28]: 2510 nM

SMILES: CCC(C(=O)OC[n+]1ccn(C)c1)c1ccccc1.[Cl-] (stereo not given)
- half-life [14]: 5.7 h
- half-life [30]: 6 h
- Kb [27]: 1260 nM
- Kb [28]: 1260 nM

SMILES: CCC(C)C(=O)OC[N+]12CCC(CC1)C(OC(C)=O)C2 (stereo not given)
- Activity [16]: 1
- pA2 [29]: No activity

SMILES: CC(=O)OC1C[N+]2(COC(=O)C(c3ccccc3)C3CCCC3)CCC1CC2.[Cl-] (stereo not given)
- pA2 [27]: 8.6
- pA2 [28]: 5.7

SMILES: C[N+]1(C2OC(=O)c3ccccc32)CCCC1 (stereo not given)
- pA2 [31]: No activity
- Activity [32]: No activity

SMILES: CC[N+](CC)(COC(=O)C(C)(C)C)CC(=O)Nc1c(C)cccc1C
- Activity [16]: 1
- pA2 [29]: No activity

SMILES: C[N+]1(COC(=O)C2(c3ccccc3)CC2)CCCC1.[Cl-]
- K obs [5]: 0.00068 min⁻¹
- half-life [14]: 17 h
- pA2 [2]: No activity
- Kb [27]: 1580 nM

SMILES: Cn1cc[n+](COC(=O)C(c2ccccc2)C2CCCC2)c1 (stereo not given)
- Kb [27]: 15.8 nM
- Kb [28]: 501 nM

SMILES: CCC(C)C(=O)OC[N+]1(C)CCCC1C (stereo not given)
- Activity [1]: No activity
- Kb [27]: 12600 nM

SMILES: CCC(C(=O)OC[N+](CC)(CC)CC)c1ccccc1.[Cl-] (stereo not given)
- K obs [9]: 0.00815 min⁻¹
- T1/2 [33]: 2.1 h
- K obs [34]: 0.00542 min⁻¹
- half-life [14]: 2.6 h
- half-life [30]: 2.5 h
- half-life [24]: 1.4 h
- Kb [27]: 251 nM
- Kb [28]: 316 nM
